ChEMBL document CHEMBL4041496, “Natural-Based Indirubins Display Potent Cytotoxicity toward Wild-Type and T315I-Resistant Leukemia Cell Lines” (J Nat Prod, 2016)
Active and inactive are the calls of the source. The rule behind the calls is not given here.

Legend:
[1] = system: KCL-22; test: Cytotoxicity against human KCL22 cells assessed as reduction in cell viability at 1 uM after 48 hrs by MTS assay; type: functional, cell-based
Procedure, shortened: (§1)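 Single-concentration screen: KCL-22 cells, or KCL-22 cells expressing T315I mutant Bcr-Abl, grown in RPMI-1640 with 10% FBS. Cells were seeded at 10 000/well, held overnight at 37 °C in 5% CO2, then exposed to 1 μM compound for 48 h, with DMSO as vehicle control. Viability was read by MTS tetrazolium-to-formazan conversion, absorbance 490 nm, in triplicate.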

[2] = system: KCL-22; test: Cytotoxicity against human KCL22 cells harboring ABL1 T315I mutant assessed as reduction in cell viability at 1 uM after 48 hrs by MTS assay; type: functional, cell-based; procedure, shortened: as §1
[3] = system: KCL-22; test: Cytotoxicity against human KCL22 cells harboring ABL1 T315I mutant assessed as cell viability at 1 uM after 48 hrs by MTS assay relative to control; type: functional; settings: Homo sapiens, KCL-22, 48 h; read-out: Activity; procedure, shortened: as §1
[4] = system: KCL-22; test: Cytotoxicity against human KCL22 cells assessed as cell viability at 1 uM after 48 hrs by MTS assay relative to control; type: functional; settings: Homo sapiens, KCL-22, 48 h; read-out: Activity; procedure, shortened: as §1

Row | SMILES | Activity [1] | Activity [2] | viability at 1 µM [3] | viability at 1 µM [4]
1 | CC(=O)O/N=C1/C(=C2/C(=O)Nc3cc(Br)c([N+](=O)[O-])cc32)Nc2ccccc21 | inactive | inactive |  | 
2 | O=C1Nc2cc(Br)ccc2/C1=C1/Nc2ccccc2/C1=N\OCCN1CCN(CCO)CC1 |  |  | > 50% | > 50%
3 | O=C1Nc2c(cccc2C(F)(F)F)/C1=C1/Nc2ccccc2/C1=N\OCCN1CCNCC1 | inactive | inactive |  | 
4 | COC(=O)c1ccc2c(c1)N/C(=C1\C(=O)Nc3c1cccc3C(F)(F)F)C2=O | inactive | inactive |  | 
5 | CN1C(=O)/C(=C2\Nc3ccccc3C2=O)c2cccc(I)c21 | inactive | inactive |  | 
6 | O=C1Nc2c(cccc2C(F)(F)F)/C1=C1/Nc2ccc(C(=O)O)cc2/C1=N\O | inactive | inactive |  | 
7 | CN1C(=O)/C(=C2\Nc3ccccc3\C2=N/O)c2ccc(Br)cc21 |  |  | > 50% | > 50%
8 | O=C1Nc2c(F)cccc2/C1=C1/Nc2ccccc2/C1=N\O | inactive | inactive |  | 
9 | CC(=O)c1ccc(NC(=O)O/N=C2/C(=C3/C(=O)Nc4cc(Br)ccc43)Nc3ccccc32)cc1 |  |  | > 50% | > 50%
10 | O=C1Nc2c(Br)cccc2/C1=C1/Nc2ccc(C(=O)O)cc2/C1=N\O | inactive | inactive |  | 
11 | O=C1Nc2c(cccc2C(F)(F)F)/C1=C1/Nc2ccc(-c3nnn[nH]3)cc2C1=O | inactive | inactive |  | 
12 | CCN(CC)C(=O)O/N=C1/C(=C2/C(=O)Nc3cc(Br)ccc32)Nc2ccccc21 |  |  | > 50% | > 50%
13 | O=C1Nc2cc(Br)c([N+](=O)[O-])cc2/C1=C1/Nc2ccccc2C1=O | inactive | inactive |  | 
14 | O=C1Nc2ccccc2/C1=C1/Nc2cc(Br)ccc2C1=O | inactive | inactive |  | 
15 | CC(=O)O/N=C1/C(=C2/C(=O)Nc3cc(Br)ccc32)Nc2ccccc21 [6-BROMOINDIRUBIN-3'-ACETOXIME] |  |  | > 50% | > 50%
16 | O=C1Nc2c(F)cccc2/C1=C1/Nc2ccccc2C1=O | inactive | inactive |  | 
17 | O=C1Nc2c(Br)cccc2/C1=C1/Nc2cc(C(=O)O)ccc2/C1=N\OCCN1CCNCC1 | inactive | inactive |  | 
18 | CN1C(=O)/C(=C2\Nc3ccccc3\C2=N/O)c2cccc(I)c21 | inactive | inactive |  | 
19 | COC(=O)c1ccc2c(c1)NC(=C1\C(=O)Nc3c(Br)cccc31)/C2=N/OCCN1CCNCC1 | inactive | inactive |  | 
20 | O=C1Nc2c(Br)cccc2/C1=C1/Nc2ccc(-c3nnn[nH]3)cc2/C1=N\O | inactive | inactive |  | 
21 | CCCCCNC(=O)O/N=C1/C(=C2/C(=O)Nc3cc(Br)ccc32)Nc2ccccc21 |  |  | > 50% | > 50%
22 | O=C1Nc2c(cccc2C(F)(F)F)/C1=C1/Nc2cc(C(=O)O)ccc2/C1=N\O | inactive | inactive |  | 
23 | O=C1Nc2c(cccc2C(F)(F)F)/C1=C1/Nc2ccccc2/C1=N\O | inactive | inactive |  | 

Row | SMILES | Activity [1] | Activity [2] | viability at 1 µM [3] | viability at 1 µM [4]
24 | O=C1Nc2c(Br)cccc2/C1=C1/Nc2ccccc2C1=O | inactive | inactive |  | 
25 | COC(=O)c1ccc2c(c1)N/C(=C1\C(=O)Nc3c(Br)cccc31)C2=O | inactive | inactive |  | 
26 | O=C1Nc2c(Br)cccc2/C1=C1/Nc2ccc(-c3nnn[nH]3)cc2C1=O | inactive | inactive |  | 
27 | O=C(NC(Cl)(Cl)Cl)O/N=C1/C(=C2/C(=O)Nc3cc(Br)ccc32)Nc2ccccc21 |  |  | > 50% | > 50%
28 | O=C1Nc2c(I)cccc2/C1=C1/Nc2ccccc2C1=O | inactive | inactive |  | 
29 | COC(=O)c1ccc2c(c1)C(=O)/C(=C1/C(=O)N(C)c3c(Br)cccc31)N2 | inactive | inactive |  | 
30 | CC(=O)O/N=C1/C(=C2/C(=O)N(C(C)=O)c3cc(Br)c([N+](=O)[O-])cc32)Nc2ccccc21 | inactive | inactive |  | 
31 | O=C1Nc2c(cccc2C(F)(F)F)/C1=C1/Nc2ccc(-c3nnn[nH]3)cc2/C1=N\O | inactive | inactive |  | 
32 | O=C1Nc2c(Br)cccc2/C1=C1/Nc2cc(C(=O)O)ccc2/C1=N\O | inactive | inactive |  | 
33 | O=C1Nc2ccccc2/C1=C1/Nc2ccccc2/C1=N\O | inactive | inactive |  | 
34 | O=C1Nc2c(Br)cccc2/C1=C1/Nc2ccccc2/C1=N\O | inactive | inactive |  | 
35 | N#Cc1ccc2c(c1)C(=N\O)/C(=C1/C(=O)Nc3c1cccc3C(F)(F)F)N2 | inactive | inactive |  | 
36 | COC(=O)c1ccc2c(c1)C(=O)/C(=C1/C(=O)Nc3c(Br)cccc31)N2 | inactive | inactive |  | 
37 | O=C1Nc2c(cccc2C(F)(F)F)/C1=C1/Nc2cc(C(=O)O)ccc2/C1=N\OCCN1CCNCC1 | inactive | inactive |  | 
38 | CN1C(=O)/C(=C2\Nc3ccccc3\C2=N/O)c2cccc(Cl)c21 | inactive | inactive |  | 
39 | COC(=O)c1ccc2c(c1)C(=N\OCCN1CCNCC1)/C(=C1/C(=O)Nc3c(Br)cccc31)N2 | inactive | inactive |  | 
40 | O=C1Nc2ccccc2/C1=C1/Nc2ccccc2C1=O | inactive | inactive |  | 
41 | O=C1Nc2cc(Br)c([N+](=O)[O-])cc2/C1=C1/Nc2ccccc2/C1=N\O | inactive | inactive |  | 
42 | COC(=O)c1ccc2c(c1)C(=N\OCCN1CCNCC1)/C(=C1/C(=O)Nc3c1cccc3C(F)(F)F)N2 | inactive | inactive |  | 
43 | O=C1Nc2c(Br)cccc2/C1=C1/Nc2ccc(C(=O)O)cc2/C1=N\OCCN1CCNCC1 | inactive | inactive |  | 
44 | COC(=O)c1ccc2c(c1)NC(=C1\C(=O)Nc3c1cccc3C(F)(F)F)/C2=N/O | inactive | inactive |  | 
45 | CC(=O)O/N=C1/C(=C2/C(=O)Nc3cc(Br)c(C)cc32)Nc2ccccc21 | inactive | inactive |  | 
46 | COC(=O)c1ccc2c(c1)NC(=C1\C(=O)Nc3c1cccc3C(F)(F)F)/C2=N/OCCN1CCNCC1 | inactive | inactive |  | 

Row | SMILES | Activity [1] | Activity [2] | viability at 1 µM [3] | viability at 1 µM [4]
47 | O=C1Nc2c(Br)cccc2/C1=C1/Nc2ccc(/C=N/O)cc2C1=O | inactive | inactive |  | 
48 | O=C1Nc2ccccc2/C1=C1/Nc2cc(Br)ccc2/C1=N\O | inactive | inactive |  | 
49 | O=C1Nc2c(I)cccc2/C1=C1/Nc2ccccc2/C1=N\O | inactive | inactive |  | 
50 | Nc1cc2c(cc1Br)NC(=O)/C2=C1\Nc2ccccc2\C1=N/O | inactive | inactive |  | 
51 | O=C1Nc2c(Br)cccc2/C1=C1/Nc2ccccc2/C1=N\OCCN1CCNCC1 | inactive | inactive |  | 
52 | Cc1cc2c(cc1Br)NC(=O)/C2=C1\Nc2ccccc2C1=O | inactive | inactive |  | 
53 | N#Cc1ccc2c(c1)C(=O)/C(=C1/C(=O)Nc3c1cccc3C(F)(F)F)N2 | inactive | inactive |  | 
54 | O=C1Nc2c(Cl)cccc2/C1=C1/Nc2ccccc2C1=O | inactive | inactive |  | 
55 | O=C1Nc2c(cccc2C(F)(F)F)/C1=C1/Nc2ccccc2/C1=N\OCCN1CCN(CCO)CC1 | inactive | inactive |  | 
56 | COC(=O)c1ccc2c(c1)C(=O)/C(=C1/C(=O)Nc3c1cccc3C(F)(F)F)N2 | inactive | inactive |  | 
57 | O=C1Nc2c(cccc2C(F)(F)F)/C1=C1/Nc2ccc(C(=O)O)cc2/C1=N\OCCN1CCNCC1 | inactive | inactive |  | 
58 | O=C1Nc2cc(Cl)c(Cl)cc2/C1=C1/Nc2ccccc2C1=O | inactive | inactive |  | 
59 | O=C1Nc2c(Br)cccc2/C1=C1/Nc2ccc(/C=N/O)cc2/C1=N\O | inactive | inactive |  | 
60 | COC(=O)c1ccc2c(c1)C(=N\O)/C(=C1/C(=O)Nc3c(Br)cccc31)N2 | inactive | inactive |  | 
61 | COC(=O)c1ccc2c(c1)NC(=C1\C(=O)Nc3c(Br)cccc31)/C2=N/O | inactive | inactive |  | 
62 | CCN(CC)CCO/N=C1/C(=C2/C(=O)Nc3c(Br)cccc32)Nc2ccccc21 | inactive | inactive |  | 
63 | COC(=O)c1ccc2c(c1)C(=N\O)/C(=C1/C(=O)Nc3c1cccc3C(F)(F)F)N2 | inactive | inactive |  | 
64 | CN1C(=O)/C(=C2\Nc3ccccc3\C2=N/O)c2cccc(Br)c21 | inactive | inactive |  | 
65 | CN1C(=O)/C(=C2\Nc3ccccc3\C2=N/OCCN2CCNCC2)c2cccc(Br)c21 | inactive | inactive |  | 
66 | O=C1Nc2c(cccc2C(F)(F)F)/C1=C1/Nc2ccccc2C1=O | inactive | inactive |  | 
67 | O=C1Nc2c(Cl)cccc2/C1=C1/Nc2ccccc2/C1=N\O | inactive | inactive |  | 
68 | CN1C(=O)/C(=C2\Nc3ccccc3C2=O)c2cccc(Cl)c21 | inactive | inactive |  | 
